Experimental data: ChEMBL document CHEMBL1147243, “Antitumor agents. 228. five new agarofurans, Reissantins A-E, and cytotoxic principles from Reissantia buchananii” (2003)
In brackets after ≈: the same amount, converted by molar mass. Activity calls are given as the source filed them. The calls are words filed in the database; no cut-off is given here.

How the values were obtained:
HCT-8 [1] = assay: Cytotoxicity against human HCT8 cells after 3 days by SRB assay; type: functional; conditions: HCT-8, 72 h, read-out: ED50 (the source's name)
How it was run: (§1)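 Tumour lines kept in RPMI-1640 with 25 mM HEPES, 0.25% sodium bicarbonate, 10% FBS and 100 µg/mL kanamycin. Freshly trypsinized cells were seeded at 1500-7500 per well with compound from DMSO-diluted stock. After 3 days, attached cells were fixed with cold 50% TCA, stained with 0.4% SRB, and the bound dye was solubilized and read at 562 nm. ED50 is the concentration giving 50% growth reduction.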

KB = assay: Cytotoxicity against human KB cells after 3 days by SRB assay; type: functional; conditions: 72 h, read-out: ED50 (the source's name); how it was run: as §1
[2] = Cytotoxicity against human KBVIN cells after 3 days by SRB assay; type: functional; conditions: 72 h, read-out: ED50 (the source's name)
How it was run: (§2)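 Freshly trypsinized cells from T-25 stock cultures were seeded at 1500-7500 cells/well with compound added from DMSO-diluted stock. The medium was RPMI-1640 with 25 mM HEPES, 0.25% sodium bicarbonate, 10% FBS and 100 µg/mL kanamycin. After 3 days, attached cells were fixed with cold 50% TCA, stained with 0.4% SRB, and the bound dye solubilized and read at 562 nm. ED50 is the concentration giving 50% growth reduction.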

[3] = Cytotoxicity against human U87MG cells after 3 days by SRB assay; type: functional, U-87MG ATCC; conditions: U-87 MG, 72 h, read-out: ED50 (the source's name); how it was run: as §2
PC-3 = assay: Cytotoxicity against human PC3 cells after 3 days by SRB assay; type: functional; conditions: PC-3, 72 h, read-out: ED50 (the source's name); how it was run: as §1
1A9 [4] = assay: Cytotoxicity against human 1A9 cells after 3 days by SRB assay; type: functional; conditions: 1A9, 72 h, read-out: ED50 (the source's name); how it was run: as §1
1A9/ptx-10 [5] = assay: Cytotoxicity against human 1A9/PTX10 cells after 3 days by SRB assay; type: functional; conditions: 1A9/ptx-10, 72 h, read-out: ED50 (the source's name); how it was run: as §1
1A9 [6] = assay: Cytotoxicity against human 1A9 cells after 6 days by SRB assay; type: functional; conditions: 1A9, 144 h, read-out: ED50 (the source's name)
How it was run: (§3)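 Cells were grown in RPMI-1640 supplemented with 25 mM HEPES, 0.25% sodium bicarbonate, 10% FBS and 100 µg/mL kanamycin. Freshly trypsinized cells were plated at 1500-7500 per well with compound from DMSO-diluted stock over a 6-day assay period. Cells were fixed with cold 50% TCA and stained with 0.4% SRB, and the solubilized dye was read at 562 nm. ED50 is the concentration reducing growth by 50%.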

1A9/ptx-10 [7] = assay: Cytotoxicity against human 1A9/PTX10 cells after 6 days by SRB assay; type: functional; conditions: 1A9/ptx-10, 144 h, read-out: ED50 (the source's name); how it was run: as §3
A549 = assay: Cytotoxicity against human A549 cells after 3 days by SRB assay; type: functional; conditions: A549, 72 h, read-out: ED50 (the source's name); how it was run: as §1
MCF7 = assay: Cytotoxicity against human MCF7 cells after 3 days by SRB assay; type: functional; conditions: MCF7, 72 h, read-out: ED50 (the source's name); how it was run: as §1
KBVIN = assay: Cytotoxicity against human KBVIN cells at 20 ug/ml after 3 days by SRB assay; type: functional, cell-based
U-87MG ATCC = assay: Cytotoxicity against human U87MG cells at 20 ug/ml after 3 days by SRB assay; type: functional, cell-based
HCT-8 [8] = assay: Cytotoxicity against human HCT8 cells at 20 ug/ml after 3 days by SRB assay; type: functional, cell-based
1A9 [9] = assay: Cytotoxicity against human 1A9 cells at 20 ug/ml after 6 days by SRB assay; type: functional, cell-based

Structure (SMILES)	EC50 (HCT-8 [1]) [µg/mL]	EC50 (KB) [µg/mL]	EC50 [2] [µg/mL]	EC50 [3] [µg/mL]	EC50 (PC-3) [µg/mL]	EC50 (1A9 [4]) [µg/mL]	EC50 (1A9/ptx-10 [5]) [µg/mL]	EC50 (1A9 [6]) [µg/mL]	EC50 (1A9/ptx-10 [7]) [µg/mL]	EC50 (A549) [µg/mL]	EC50 (MCF7) [µg/mL]	Activity (KBVIN)	Activity (U-87MG ATCC)	Activity (HCT-8 [8])	Activity (1A9 [9])
COC(=O)[C@]1(C)CC[C@]2(C)CC[C@]3(C)C4=CC(=O)c5c(cc(O)c(O)c5C)[C@]4(C)CC[C@@]3(C)[C@@H]2C1	14.1 (≈ 29.3 µM)	14.5 (≈ 30.2 µM)	16.6 (≈ 34.5 µM)	> 20	> 20	11.7 (≈ 24.3 µM)	12.4 (≈ 25.8 µM)	10.7 (≈ 22.3 µM)	7.1 (≈ 14.8 µM)	16.4 (≈ 34.1 µM)	12.8 (≈ 26.6 µM)	–	–	–	–
COC(=O)[C@]1(C)CC[C@]2(C)CC[C@]3(C)C4=CC=C5C(=CC(=O)C(O)=C5C)[C@]4(C)CC[C@@]3(C)[C@@H]2C1 [PRISTIMERIN]	0.15 (≈ 0.323 µM)	0.1 (≈ 0.215 µM)	0.29 (≈ 0.624 µM)	0.17 (≈ 0.366 µM)	0.23 (≈ 0.495 µM)	0.1 (≈ 0.215 µM)	0.11 (≈ 0.237 µM)	0.11 (≈ 0.237 µM)	0.076 (≈ 0.164 µM)	0.31 (≈ 0.667 µM)	0.14 (≈ 0.301 µM)	–	–	–	–
CC(=O)O[C@H]1C(=O)[C@@]2(C)[C@H]([C@H](OC(=O)c3ccccc3)[C@]3(O)C[C@H](OC(=O)[C@H](O)[C@@H](NC(=O)c4ccccc4)c4ccccc4)C(C)=C1C3(C)C)[C@]1(OC(C)=O)CO[C@@H]1C[C@@H]2O [PACLITAXEL]	0.011 (≈ 0.0129 µM)	0.001 (≈ 0.00117 µM)	–	–	–	0.002 (≈ 0.00234 µM)	–	0.041 (≈ 0.048 µM)	–	0.005 (≈ 0.00586 µM)	–	–	–	–	–
CC(=O)O[C@H]1[C@@H]2[C@@H](OC(=O)c3ccc(=O)n(C)c3)[C@@]3(OC2(C)C)[C@](C)([C@H]1OC(=O)c1ccccc1)[C@@H](OC(C)=O)[C@@H](OC(=O)c1ccccc1)C[C@]3(C)O [REISSANTIN B]	> 20	11.7 (≈ 15.7 µM)	17.1 (≈ 22.9 µM)	> 20	> 20	17.1 (≈ 22.9 µM)	> 20	13.7 (≈ 18.4 µM)	15.3 (≈ 20.5 µM)	15.3 (≈ 20.5 µM)	> 20	–	–	–	–
CC(=O)O[C@H]1[C@@H]2[C@@H](OC(=O)c3ccc(=O)n(C)c3)[C@@]3(OC2(C)C)[C@@](C)([C@@H](OC(C)=O)CC[C@]3(C)O)[C@H]1OC(=O)c1ccccc1 [REISSANTIN A]	> 20	> 20	–	–	> 20	> 20	> 20	> 20	> 20	> 20	> 20	inactive	inactive	–	–
CC1(C)CC[C@]2(C)CC[C@]3(C)C(=CC[C@@H]4[C@@]5(C)CC[C@H](O)C(C)(C)C5C(=O)C[C@]43C)[C@H]2C1 (some centres undefined)	13.7 (≈ 31.1 µM)	13 (≈ 29.5 µM)	14.7 (≈ 33.4 µM)	6.7 (≈ 15.2 µM)	15.1 (≈ 34.3 µM)	11.4 (≈ 25.9 µM)	11 (≈ 25 µM)	11.3 (≈ 25.6 µM)	11.2 (≈ 25.4 µM)	13.3 (≈ 30.2 µM)	14.6 (≈ 33.1 µM)	–	–	–	–
CC(=O)O[C@H]1CC[C@](C)(O)[C@]23OC(C)(C)[C@H]([C@H](O)[C@H](OC(=O)c4ccccc4)[C@]12C)[C@H]3O [REISSANTIN D]	–	> 20	–	–	> 20	> 20	> 20	> 20	> 20	> 20	16.2 (≈ 36.1 µM)	inactive	inactive	inactive	–
CC(=O)O[C@H]1[C@@H]2[C@@H](O)[C@@]3(OC2(C)C)[C@@](C)([C@@H](OC(C)=O)CC[C@]3(C)O)[C@H]1OC(=O)c1ccccc1 [REISSANTIN E]	> 20	14.4 (≈ 29.4 µM)	16.5 (≈ 33.6 µM)	–	> 20	> 20	> 20	–	> 20	> 20	> 20	–	inactive	–	inactive
CC1=C(O)C(=O)C=C2C1=CC=C1[C@@]2(C)CC[C@@]2(C)[C@@H]3C[C@](C)(C(=O)O)CC[C@]3(C)CC[C@]12C [CELASTROL]	0.23 (≈ 0.51 µM)	0.2 (≈ 0.444 µM)	0.34 (≈ 0.755 µM)	0.22 (≈ 0.488 µM)	0.27 (≈ 0.599 µM)	0.091 (≈ 0.202 µM)	0.1 (≈ 0.222 µM)	0.11 (≈ 0.244 µM)	0.11 (≈ 0.244 µM)	0.25 (≈ 0.555 µM)	0.21 (≈ 0.466 µM)	–	–	–	–
CC[C@H](CC[C@@H](C)[C@H]1CC[C@H]2[C@@H]3CC=C4C[C@@H](O)CC[C@]4(C)[C@H]3CC[C@]12C)C(C)C [BETA-SITOSTEROL]	> 20	> 20	> 20	> 20	> 20	16.8 (≈ 40.5 µM)	20 (≈ 48.2 µM)	10.6 (≈ 25.6 µM)	9.5 (≈ 22.9 µM)	> 20	> 20	–	–	–	–
